Published values of several laboratories.
Gpr84: G-protein coupled receptor 84 (Gpr84, Mus musculus, UniProt Q8CIM5)
MDH2: Malate dehydrogenase, mitochondrial (MDH2, Sus scrofa, UniProt P00346)

| Compound | target | test | setting | endpoint | result |
| --- | --- | --- | --- | --- | --- |
| CCCCCCCCCC(=O)O | Gpr84 | cAMP, agonist |  | EC50 | > 10 µM |
| COc1c(Br)cccc1C(=O)Nc1ccc(Sc2nc3ccccc3s2)c(Cl)c1 | MDH2 | enzyme activity, inhibitor |  | IC50 | > 62.5 µM |
| CC(C)C[C@H](NC(=O)[C@H](CCCNC(=N)N)NC(=O)[C@H](C)N)C(=O)N[C@@H](Cc1ccc(O)cc1)C(=O)N[C@@H](Cc1ccc(O)cc1)C(=O)N[C@@H](Cc1ccccc1)C(=O)N[C@@H](Cc1c[nH]c2ccccc12)C(=O)N[C@@H](CC(=O)O)C(=O)N[C@H](C(=O)O)[C@@H](C)O | DNA dC->dU-editing enzyme APOBEC-3G (APOBEC3G, Homo sapiens, UniProt Q9HC16) | enzyme activity, inhibitor |  | Ki | ~7.8 µM |
| O=S(=O)(Nc1ccc(-c2nc3cc(NS(=O)(=O)c4cccc5ccccc45)ccc3o2)cc1)c1cccc2ccccc12 | MDH2 | enzyme activity, inhibitor |  | IC50 | > 62.5 µM |
| CCCCCCCCNc1cc(=O)[nH]c(=O)[nH]1 | Gpr84 | cAMP, agonist |  | EC50 | 0.066 µM |
| Cc1cnc(-c2ccc(-c3ccc(NC(=O)Nc4c(F)cc(F)cc4F)cc3F)c3c2C(=O)NC3)[nH]1 | Proto-oncogene tyrosine-protein kinase Src (SRC, Homo sapiens, UniProt P12931) | binding, competition with immobilised ligand |  | Kd | 0.11 µM |
| O=C(Nc1ccc(Sc2nc3ccccc3s2)c(Cl)c1)c1cccc(Br)c1O | MDH2 | enzyme activity, inhibitor |  | IC50 | > 62.5 µM |
| CC(=O)N[C@@H](Cc1ccccc1)C(=O)N1CCC[C@H]1C(=O)N1CCC[C@H]1C(=O)N1CCC[C@H]1C(=O)N1CCC[C@H]1C(=O)O | Protein enabled homolog (ENAH, UniProt Q8N8S7) | binding, fluorescence |  | Kd | 500 µM |
| CC(C)(C)n1nc(-c2ccc3nc(OC4CC4)ccc3c2)c(C(N)=O)c1N | RAC-alpha serine/threonine-protein kinase (AKT1, Homo sapiens, UniProt P31749) | cell-free assay |  | IC50 | > 10 µM |
| CO[C@@H]1O[C@@H](C)[C@@H](O)[C@@H](O)[C@@H]1O | fleA (Aspergillus fumigatus, UniProt Q4WW81) | binding, ITC |  | Kd | 76.4 µM |
| CC(=O)N[C@@H](CCCNC(=N)N)C(=O)NCCOCCOCC(=O)N[C@H](CC(=O)O)C(=O)N1CCC[C@H]1B(O)O | Dipeptidyl peptidase 4 (DPP4, Homo sapiens, UniProt P27487) | enzyme activity, inhibitor, fluorescence |  | Ki | 7.13 µM |
| O=C(/C=C/c1ccc(-n2ccnc2)cc1)N1CCN(C(=O)c2ccco2)CC1 | Protein ENL, YEATS (MLLT1, Homo sapiens, UniProt Q03111) | binding, BLI |  | Kd | 14 µM |
| CNC(=O)c1cc2c(Oc3ccc(NC(=O)C4(C(=O)Nc5ccc(F)cc5)CC4)cc3)ccnc2cc1OC | Ephrin type-A receptor 2 (EPHA2, Homo sapiens, UniProt P29317) | enzyme activity, inhibitor, radiometric |  | IC50 | 0.054 µM |
| Cc1cc2nc3c(=O)[nH]c(=O)nc-3n(C[C@H](O)[C@H](O)[C@H](O)COP(=O)(O)OP(=O)(O)OC[C@H]3O[C@@H](n4cnc5c(N)ncnc54)[C@H](O)[C@@H]3O)c2cc1C | Ataxin-2 (Homo sapiens, UniProt Q99700) | binding | lysate | Kd | 0.022 µM |
| CCCN1CCN(c2ccc(-c3cncc(Cl)c3N3CCC4(CCNC4=O)CC3)cc2)CC1 | Serine/threonine-protein kinase D2 (PRKD2, Homo sapiens, UniProt Q9BZL6) | cell-free assay | lysate | Kd | 20 µM |
